In brackets after ≈: the same amount, converted by molar mass. Values belong to the compound of their own block, whether it stands above or below them.
Experiments:
[1] = AUC in rat at 20 mg/kg, po; format: ADME, organism-based; set-up: dose 20 mg/kg, route oral; details: plasma
How it was run: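 Female CD rats were dosed orally at 20 mg/kg, with a separate 5 mg/kg IV arm. Exposure (AUC) was taken from the plasma profile after the oral dose.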

[2] = Clearance in rat at 5 mg/kg, iv; format: ADME, organism-based; set-up: dose 5 mg/kg, route intravenous; details: in vivo
How it was run: (§1)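 Female CD rats received 5 mg/kg IV (20 mg/kg PO arm). Female CD1 mice received 5 mg/kg IV (10 mg/kg PO arm). Male and female beagles and male cynomolgus monkeys each received 1 mg/kg IV (2 mg/kg PO arm). Clearance and half-life were derived from plasma concentration–time profiles after the IV dose.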

[3] = Volume of distribution at steady state in rat at 5 mg/kg, iv; format: ADME, organism-based; set-up: dose 5 mg/kg, route intravenous; details: in vivo, read-out: Vdss
How it was run: (§2)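 Rat PK used a 5 mg/kg intravenous dose and a 20 mg/kg oral dose.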

[4] = Aqueous solubility of the compound; format: physicochemical
[5] = Apparent permeability from apical to basal side of human Caco2 cells; format: ADME, cell-based; details: Caco-2
[6] = Apparent permeability from basal to apical side of human Caco2 cells; format: ADME, cell-based; details: Caco-2
[7] = Solubility of the compound at pH 7; format: physicochemical; details: buffer
[8] = Intrinsic clearance in rat liver microsomes; format: ADME, Microsome; details: read-out: CLH
[9] = Intrinsic clearance in human liver microsomes; format: ADME, Microsome; details: read-out: CLH
[10] = Oral bioavailability in rat at 20 mg/kg; format: ADME, organism-based; details: in vivo; how it was run: as §2
[11] = Oral bioavailability in rat at 10 mg/kg; format: ADME, organism-based; details: in vivo
How it was run: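 Rat PK used a 5 mg/kg intravenous dose and a 10 mg/kg oral dose.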

[12] = AUC in rat at 10 mg/kg, po; format: ADME, organism-based; set-up: dose 10 mg/kg, route oral; details: plasma
[13] = system: Plasma; experiment: Plasma concentration in nu/nu mouse xenografted with human A2780 cells at 60 mg/kg, po; format: ADME, organism-based; set-up: dose 60 mg/kg, route oral; details: in vivo
How it was run: (§3)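 A2780 tumor-bearing mice were given oral doses (3, 10, 60 and 100 mg/kg were examined). Tumor AKT Ser473 phosphorylation and plasma exposure were measured, with the 10 h time point sampled.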

[14] = system: Plasma; experiment: Plasma concentration in nu/nu mouse xenografted with human A2780 cells at 100 mg/kg, po; format: ADME, organism-based; set-up: dose 100 mg/kg, route oral; details: in vivo; how it was run: as §3
[15] = Drug uptake in tumor in nu/nu mouse xenografted with human A2780 cells at 60 mg/kg, po; format: ADME, organism-based, Neoplasm; set-up: dose 60 mg/kg, route oral; details: in vivo, read-out: Drug uptake
How it was run: (§4)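 A2780 tumor-bearing mice received a single oral dose. Tumors and plasma were sampled at 10 h. Tumor pAKT Ser473 was assessed for target modulation, and compound concentrations were measured in plasma and tumor.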

[16] = Drug uptake in tumor in nu/nu mouse xenografted with human A2780 cells at 100 mg/kg, po; format: ADME, organism-based, Neoplasm; set-up: dose 100 mg/kg, route oral; details: in vivo, read-out: Drug uptake; how it was run: as §4
[17] = Lipophilicity, log D at pH 7.4; format: physicochemical; details: buffer
[18] = Dissociation constant, pKa of the compound; format: physicochemical
[19] = Half life in CD1 mouse at 5 mg/kg, iv; format: ADME, organism-based; set-up: dose 5 mg/kg, route intravenous; details: in vivo; how it was run: as §1
[20] = Clearance in CD1 mouse at 5 mg/kg, iv; format: ADME, organism-based; set-up: dose 5 mg/kg, route intravenous; details: in vivo; how it was run: as §1
[21] = Volume of distribution at steady state in CD1 mouse at 5 mg/kg, iv; format: ADME, organism-based; set-up: dose 5 mg/kg, route intravenous; details: in vivo, read-out: Vdss
How it was run: (§5)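 Female CD1 mice were dosed at 5 mg/kg IV and 10 mg/kg PO.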

[22] = Oral bioavailability in CD1 mouse at 10 mg/kg; format: ADME, organism-based; details: in vivo; how it was run: as §5
[23] = Half life in CD rat at 5 mg/kg, iv; format: ADME, organism-based; set-up: dose 5 mg/kg, route intravenous; details: in vivo; how it was run: as §1
[24] = Clearance in CD rat at 5 mg/kg, iv; format: ADME, organism-based; set-up: dose 5 mg/kg, route intravenous; details: in vivo; how it was run: as §1
[25] = Volume of distribution at steady state in CD rat at 5 mg/kg, iv; format: ADME, organism-based; set-up: dose 5 mg/kg, route intravenous; details: in vivo, read-out: Vdss
How it was run: (§6)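 Female CD rats were dosed at 5 mg/kg IV and 20 mg/kg PO.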

[26] = Oral bioavailability in CD rat at 20 mg/kg; format: ADME, organism-based; details: in vivo; how it was run: as §6
[27] = Half life in beagle dog at 1 mg/kg, iv; format: ADME, organism-based, Canis lupus familiaris; set-up: dose 1 mg/kg, route intravenous; details: in vivo; how it was run: as §1
[28] = Clearance in beagle dog at 1 mg/kg, iv; format: ADME, organism-based, Canis lupus familiaris; set-up: dose 1 mg/kg, route intravenous; details: in vivo; how it was run: as §1
[29] = Volume of distribution at steady state in beagle dog at 1 mg/kg, iv; format: ADME, organism-based, Canis lupus familiaris; set-up: dose 1 mg/kg, route intravenous; details: in vivo, read-out: Vdss
How it was run: (§7)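 Male and female beagle dogs were dosed at 1 mg/kg IV and 2 mg/kg PO.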

[30] = Oral bioavailability in beagle dog at 2 mg/kg; format: ADME, organism-based, Canis lupus familiaris; details: in vivo; how it was run: as §7
[31] = Half life in cynomolgus monkey at 1 mg/kg, iv; format: ADME, organism-based, Macaca fascicularis; set-up: dose 1 mg/kg, route intravenous; details: in vivo; how it was run: as §1
[32] = Clearance in cynomolgus monkey at 1 mg/kg, iv; format: ADME, organism-based, Macaca fascicularis; set-up: dose 1 mg/kg, route intravenous; details: in vivo; how it was run: as §1
[33] = Volume of distribution at steady state in cynomolgus monkey at 1 mg/kg, iv; format: ADME, organism-based, Macaca fascicularis; set-up: dose 1 mg/kg, route intravenous; details: in vivo, read-out: Vdss
How it was run: (§8)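 Male cynomolgus monkeys were dosed at 1 mg/kg IV and 2 mg/kg PO.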

[34] = Oral bioavailability in cynomolgus monkey at 2 mg/kg; format: ADME, organism-based, Macaca fascicularis; details: in vivo; how it was run: as §8

clearance [2]: 9 mL/min/kg | Vd [3]: 4.5 L/kg | bioavailability [11]: 68% | AUC [12]: 64 µM·h | solubility [7]: 8 µM (≈ 2.87 µg/mL) | microsomal CLint [8]: ≤ 9 µL/min/mg | microsomal CLint [9]: ≤ 9 µL/min/mg
Compound: Nc1ncc(-c2cc(N3CCOCC3)nc(N3CCOCC3)n2)c(N)n1

clearance [2]: 24 mL/min/kg | AUC [1]: 24 µM·h | Vd [3]: 2.8 L/kg | bioavailability [10]: 56% | solubility [7]: 22 µM (≈ 7.91 µg/mL) | microsomal CLint [8]: ≤ 9 µL/min/mg | microsomal CLint [9]: ≤ 9 µL/min/mg
Compound: Nc1ncc(-c2cc(N3CCOCC3)nc(N3CCOCC3)n2)c(=O)[nH]1

clearance [2]: 11 mL/min/kg | AUC [1]: 62 µM·h | Vd [3]: 2.1 L/kg | bioavailability [10]: 83% | solubility [7]: 61 µM (≈ 25.1 µg/mL) | microsomal CLint [8]: ≤ 9 µL/min/mg | microsomal CLint [9]: ≤ 9 µL/min/mg
Compound: Nc1ncc(-c2cc(N3CCOCC3)nc(N3CCOCC3)n2)c(C(F)(F)F)n1

Continued, compound first:

Compound: Nc1ncc(-c2cc(Nc3cnc4ccccc4c3)nc(N3CCOCC3)n2)cn1
AUC [1]: 7 µM·h

Compound: Nc1cc(C(F)(F)F)c(-c2cc(Nc3cnc4ccccc4c3)nc(N3CCOCC3)n2)cn1
clearance [2]: 8 mL/min/kg | AUC [1]: 114 µM·h | Vd [3]: 2.6 L/kg | solubility [4]: 0.3 µg/mL (≈ 0.642 µM) | Papp A→B [5]: 1.56 ×10⁻⁶ cm/s | Papp B→A [6]: 2.15 ×10⁻⁶ cm/s

Compound: Nc1ncc(-c2cc(Nc3cnc4ccccc4c3)nc(N3CCOCC3)n2)c(C(F)(F)F)n1
clearance [2]: 11 mL/min/kg | AUC [1]: 26 µM·h | Vd [3]: 2.8 L/kg

Compound: Nc1ncc(-c2cc(N3CCOCC3)nc(N3CCOCC3)n2)cn1
solubility [7]: 25 µM (≈ 8.58 µg/mL) | microsomal CLint [8]: ≤ 9 µL/min/mg | microsomal CLint [9]: ≤ 9 µL/min/mg

Compound: Nc1cc(Cl)c(-c2cc(N3CCOCC3)nc(N3CCOCC3)n2)cn1
clearance [2]: 22 mL/min/kg | AUC [1]: 29 µM·h | Vd [3]: 1.11 L/kg | bioavailability [10]: 69% | solubility [7]: 45 µM (≈ 17 µg/mL) | microsomal CLint [8]: ≤ 9 µL/min/mg | microsomal CLint [9]: ≤ 9 µL/min/mg

Compound: N#Cc1cc(N)ncc1-c1cc(N2CCOCC2)nc(N2CCOCC2)n1
clearance [2]: 11 mL/min/kg | AUC [1]: 86 µM·h | Vd [3]: 1.6 L/kg | bioavailability [10]: 98% | solubility [7]: 11 µM (≈ 4.04 µg/mL) | microsomal CLint [8]: ≤ 9 µL/min/mg | microsomal CLint [9]: ≤ 9 µL/min/mg

Compound: Nc1cc(C(F)(F)F)c(-c2cc(N3CCOCC3)nc(N3CCOCC3)n2)cn1 [BUPARLISIB]
clearance [2]: 3 mL/min/kg | AUC [1]: 178 µM·h | Vd [3]: 3.1 L/kg | bioavailability [10]: 50% | solubility [7]: 132 µM (≈ 54.2 µg/mL) | microsomal CLint [8]: ≤ 9 µL/min/mg | microsomal CLint [9]: ≤ 9 µL/min/mg | concentration [13]: 2000 nM | concentration [14]: 2000 nM | concentration [15]: 2000 nM | concentration [16]: 2000 nM | logD [17]: 2.9 | pKa [18]: 5.1 | half-life [19]: 1.6 h | clearance [20]: 11 mL/min/kg | Vd [21]: 1.4 L/kg | bioavailability [22]: 71% | half-life [23]: 11 h | clearance [24]: 3 mL/min/kg | Vd [25]: 3.1 L/kg | bioavailability [26]: 50% | half-life [27]: 6.6 h | clearance [28]: 7.3 mL/min/kg | Vd [29]: 3.1 L/kg | bioavailability [30]: > 100% | half-life [31]: 3.6 h | clearance [32]: 13 mL/min/kg | Vd [33]: 3.1 L/kg | bioavailability [34]: 44%
